# In the library only some 2% were active in any assay of this set; here they are far more common.
# Neddylation inh = blocks human cullin neddylation; P61081+Q13564; TR-FRET cullin neddylation, biochemical; calls only at 25 µM; actives 0.58% (n = 360,000); AID 651699; in the data active = inhibition above about 36%
# NR2E3 ag-1 = agonists of human nuclear receptor NR2E3. Q9Y5X4. GST-NR2E3/biotin-RetCOR TR-FRET, 1536-well. inhibition of corepressor binding, % at 4.78 µM. actives 0.12% (n = 320,000);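 active = percent inhibition above the cutoff of mean plus 3 SD of all tested compounds, set per screening campaign, cut at about 20% in these data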;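 also: 0% = DMSO wells and 100% = biotin wells as full block of FRET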
# Target sequence (Q9Y5X4 whole entry, looked up): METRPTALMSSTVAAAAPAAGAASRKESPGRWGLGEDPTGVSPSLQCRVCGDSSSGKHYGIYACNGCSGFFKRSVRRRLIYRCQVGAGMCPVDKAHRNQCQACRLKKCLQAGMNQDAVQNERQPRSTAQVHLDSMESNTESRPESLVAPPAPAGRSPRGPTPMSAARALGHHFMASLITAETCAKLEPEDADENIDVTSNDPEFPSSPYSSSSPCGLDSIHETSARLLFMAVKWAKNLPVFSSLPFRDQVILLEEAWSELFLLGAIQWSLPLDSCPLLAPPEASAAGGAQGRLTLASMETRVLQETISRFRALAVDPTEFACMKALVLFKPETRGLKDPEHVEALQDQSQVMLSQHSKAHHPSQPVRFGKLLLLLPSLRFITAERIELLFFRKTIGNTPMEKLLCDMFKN
#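 Material: NR2E3–RetCOR corepressor complex / Amount: 1.35 nM GST-NR2E3 / Medium: Tris pH 7.5 / Compound: single nominal compound dose of 4.8 µM / Incubation: 5 h at 4 °C / Technique: TR-FRET, Eu(K)-anti-GST donor, streptavidin-D2 acceptor, ex 340, em 617/671 nm / Read-out basis: percent loss of FRET ratio relative to control wells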
# Rev-erbA mod = modulates human Rev-erb alpha binding to DNA; P20393; Rev-erbα–FITC-DNA binding, fluorescence polarization, 90 min; activity, % at 10 µM; actives 0.79% (n = 370,000);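 active = activity above about 14%, limit read from the data; passing the limit was not always enough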;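 also: 0% = DMSO wells with 35 nM protein and 100% = DMSO wells with 750 nM protein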
# PG9 binder = PG9 antibody binding by small molecule; TR-FRET gp120-PG9 antibody binding; inhibition, % at 6.7 µM; actives 0.43% (n = 360,000); AID 624416; in the data active = inhibition above about 8.5%
# NR2E3 ag-2 = human photoreceptor-specific nuclear receptor agonism; CHO-S Gal4-NCOR/VP16-NR2E3 two-hybrid, luciferase; inhibition of corepressor binding, % at 3.98 µM; actives 0.35% (n = 360,000);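 active = inhibition above the mean of all tested compounds plus 3 SD, cut at about 70% in these data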;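 also: 0% = DMSO with NR2E3 transfected cells and 100% = cells lacking NR2E3 construct; higher means lower luciferase signal from less NR2E3 corepressor binding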
# NR2E3 ag confirm = NR2E3 (human) agonism, confirmation. shares compounds with NR2E3 ag-1. cell-free NR2E3 corepressor release, TR-FRET, 5 h. activation (reported as inhibition), % at 3.98 µM. actives 39% (n = 360); in the data active = activation above about 20%
# PPARg-NCOR2 ag = releases PPARgamma from NCOR2 in NR2E3 counter-screen; actives 45% (n = 360); shares compounds with NR2E3 ag-1; inhibition, % at 3.98 µM; TR-FRET PPARg-NCOR2 coregulator interaction, biochemical; AID 504787; in the data active = inhibition above about 20%;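 also: 0% = DMSO vehicle and 100% = wells without protein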
# * marks the source's active call; other numbers are inactive results; i = inactive; x = no result shown.
SMILES,Neddylation inh,NR2E3 ag-1,Rev-erbA mod,PG9 binder,NR2E3 ag-2,NR2E3 ag confirm,PPARg-NCOR2 ag
COc1ccc(OC)c(C2C(C(=O)c3cc4ccccc4o3)=C(O)C(=O)N2c2cc(C)on2)c1 (centres undefined),i,24*,-5,6,-28,17,11
CC(C)(C)C(=O)COC(=O)c1ccc(N)c([N+](=O)[O-])c1,i,0,0,-1,-3,x,x
COc1ccc(OCc2nc3c4cc(OC)c(OC)cc4nc(=S)n3[nH]2)cc1,i,21*,2,0,18,6,11
Cc1ccc(CN2CC(N3CCN(CCO)CC3)CS2(=O)=O)cc1 (centres undefined),i,x,3,-1,-2,x,x
CCOc1ccc(/C(O)=C2/C(=O)C(=O)N(CCOCCO)C2c2ccc(F)cc2)cc1 (centres undefined),i,20*,0,8,13,14,7
CCCOc1ccc(C2C(C(=O)c3ccc(C)o3)=C(O)C(=O)N2Cc2ccco2)cc1OCC (centres undefined),i,24*,8,7,-5,6,6
COC(=O)c1ccc2nc(-c3ccc(OC)c(OC)c3)c(Cc3ccccc3C(F)(F)F)n2c1,x,x,-2,-2,x,x,x
C[C@H](O)[C@@H]1CN2CCc3c([nH]c4c(-c5ccc6c(c5)OCO6)cccc34)[C@@H]2C[C@@H]1N(C)C(=O)Nc1ccccc1,x,x,-1,x,x,x,x
CCCCC(=O)Nc1ncc(Br)s1,i,32*,5,x,16,-2,-4
COc1cccc2c1C(=O)c1c(O)c3c(c(O)c1C2=O)C[C@@](O)(C(=O)CO)C[C@@H]3OC1CC(N)C(O)C(C)O1 (some centres undefined),i,x,-13,-13,-65,x,x
COC(=O)c1cc2c(c3c4ccccc4n(S(=O)(=O)c4ccccc4)c13)C(=O)N(Cc1ccc(C(F)(F)F)cc1)C2,x,x,-1,-1,x,x,x
NC(=O)NC(=O)COC(=O)c1sc2ccccc2c1Cl,i,2,10,-4,-28,x,x
COc1ccc(CN(CC#Cc2ccc(C)cc2)C(N)=NC(=O)CCc2ccccc2)c(OC)c1,x,x,5,x,x,x,x
CC(C)(C)c1cc(=O)n(-c2ccccc2)[nH]1,i,29*,-4,0,7,-4,1
CCc1ccc(C(O)c2ncc(-c3ccccc3F)[nH]2)cc1 (centres undefined),i,x,5,-2,-75,x,x
Nc1c(C(=O)NCCc2ccccc2)sc2nc(N3CCOCC3)c3c(c12)CCCC3,i,27*,-4,7,0,3,3
O=C(COC(=O)c1ccc(Cl)cc1O)Nc1cccnc1Cl,i,-1,3,1,-43,x,x
CCOC(=O)c1c(-c2ccc(C)s2)csc1N,i,68*,1,-3,-8,-4,-5
Cn1c(N)c(C(=O)CSc2nc(C3CC3)n(-c3ccccc3)n2)c(=O)[nH]c1=O,i,24*,3,-2,1,-16,-3
COc1cc(Br)c(C(=O)c2nccc3cc(OC)c(OC)cc23)cc1OC,i,28*,10,-2,-36,24*,9
CCCN(CC(=O)Nc1ccccc1C)C(=O)CSc1ccccc1C,i,2,1,-2,2,x,x
O=C(CN(Cc1ccc(F)cc1)C(=O)CCC(=O)Nc1nccs1)NCc1ccccc1,i,1,0,-1,-8,x,x
O=C(C1=C(O)C(=O)N(Cc2ccco2)C1c1ccccc1)c1cccs1 (centres undefined),i,20*,-1,4,-7,2,8
O=C(Nc1ccc(Nc2ccccc2)cc1)c1ccc(Cl)cc1,i,1,2,-1,-2,x,x
COC(=O)C1=C(C)NC(C)=C(C(=O)OC)C1C(=O)OCc1nc2cc(C(=O)OC)ccc2c(=O)[nH]1,i,-1,1,0,-17,x,x
SMILES,Neddylation inh,NR2E3 ag-1,Rev-erbA mod,PG9 binder,NR2E3 ag-2,NR2E3 ag confirm,PPARg-NCOR2 ag
Cc1ccc(Cn2c(CCCO)nc3ccccc32)cc1,i,4,1,2,-35,x,x
O=C1OC(c2ccccc2)=CC1=Cc1ccccc1O,i,x,-2,2,-56,x,x
CCc1cc2c(=O)n(-c3ccccc3)c(=S)[nH]c2s1,i,23*,-3,2,-5,1,-2
CCSc1nnc(NC(=O)CCc2ccccc2)s1,i,40*,10,2,-18,9,7
Cc1ccc(S(=O)(=O)NCC(=O)OCC(=O)c2ccc(Br)s2)cc1,i,22*,-1,0,-14,3,10
CC(C)(C)c1cc(N2CCOCC2)n2ncc(-c3ccc(Cl)cc3)c2n1,x,2,16,0,-15,x,x
Cc1ccc(N2CSC3=C(C#N)C(c4cccs4)CC(=O)N3C2)cc1 (centres undefined),i,24*,3,3,-30,-6,9
O=C(Nc1ccc2c(c1)C(=O)NC2=O)c1ccccc1,x,2,-2,1,-9,x,x
O=c1cc(OCc2ccccc2)cc[nH]1,i,50*,-5,1,12,40*,15
c1ccc(CCNc2ncnc3c2nnn3Cc2ccccc2)cc1,i,22*,-4,-2,-18,-11,-5
O=C(C1=C(O)C(=O)N(CCN2CCOCC2)C1c1ccc(Cl)cc1)c1cc2ccccc2o1 (centres undefined),i,20*,5,5,-17,26*,23*
CCOc1ccc(-n2c(SCC(=O)Nc3ccc(S(=O)(=O)Nc4cc(C)nc(C)n4)cc3)nnc2-c2ccc(OC)cc2)cc1,x,x,2,x,x,x,x
Clc1nc(Oc2ccccc2)nc(-c2cn(-c3ccccc3)c3ccccc23)n1,x,-3,-11,-3,-11,x,x
Cc1ccc(C)c(OCC(=O)NNC(=O)CCN2CCN(c3ccccc3)CC2)c1,i,2,1,1,-4,x,x
CC(C)(c1ccc(O)cc1)c1ccc(O)c(C(=O)O)c1,x,x,5,0,18,x,x
CCOC(=O)c1ccc(N2CSC3=C(C#N)C(c4cccs4)CC(=O)N3C2)cc1 (centres undefined),i,27*,-4,0,-11,-5,38*
Cc1cc(C)nc(NC(=S)Nc2cccc(F)c2)c1,i,21*,7,-4,-61,-4,34*
C#CCn1c(=NC(=O)CSC(C)=O)sc2cc(F)ccc21,i,27*,x,x,15,11,20*
C=CCn1c(SCC(=O)Nc2cccc(S(N)(=O)=O)c2)nnc1C1CCCCC1,i,42*,3,0,-12,-1,-3
CCn1nc(C(=O)OCC(=O)c2cc(C)n(Cc3cccs3)c2C)c2ccccc2c1=O,i,-3,-10,0,-35,x,x
CCC1(C)Cc2c(sc3nc(SC)[nH]c(=S)c23)CO1 (centres undefined),x,22*,x,x,x,-5,48*

# Assay outcomes as filed in PubChem.
